Experiments:
Type in all cases: functional, cell-based
A2780 = assay: Antiproliferative activity against human A2780 cells
U-937 = assay: Antiproliferative activity against human U937 cells
Outline: (§1)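 Cultured human cancer lines (MDA-MB-435 breast, HT-29 colon, H522-T1 non-small cell, U937 histiocytic lymphoma) were exposed to compound, and growth was read by luminescence. The method follows an earlier report, with luminescence measured on a multilabel reader.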

[1] = Antiproliferative activity against human H522T1 cells; conditions: H522-T1; outline: as §1
MDA-MB-435 = assay: Antiproliferative activity against human MDA-MB-435 cells; outline: as §1
HT-29 = assay: Antiproliferative activity against human HT29 cells; outline: as §1

## CO[C@H]1CCO[C@@H](O[C@@H]2C=C3CC[C@@H]4[C@H](CC[C@]5(C)[C@@H](C6=CC(=O)OC6)CC[C@]45O)[C@@]3(C)C[C@H]2O)[C@H]1O
A2780
  IC50: 2500 nM

## CO[C@H]1CCO[C@H]2O[C@@H]3C=C4CC[C@@H]5[C@H](CC[C@]6(C)[C@@H](C7=CC(=O)OC7)CC[C@]56O)[C@@]4(C)C[C@H]3O[C@]21O [ELAEODENDROSIDE B]
U-937
  IC50: 50 nM
A2780
  IC50: 19 nM
[1]
  IC50: 80 nM
MDA-MB-435
  IC50: 150 nM
HT-29
  IC50: 80 nM

## CO[C@H]1CCO[C@H]2O[C@@H]3C=C4CC[C@@H]5[C@H](CC[C@]6(C)[C@@H](C7=CC(=O)OC7)[C@@H](OC(C)=O)C[C@]56O)[C@@]4(C)C[C@H]3O[C@]21O [ELAEODENDROSIDE F]
A2780
  IC50: 190 nM

## CO[C@@H]1CCO[C@H]2O[C@@H]3C=C4CC[C@@H]5[C@H](CC[C@]6(C)[C@@H](C7=CC(=O)OC7)[C@@H](OC(C)=O)C[C@]56O)[C@@]4(C)C[C@H]3O[C@]21O [ELAEODENDROSIDE G]
A2780
  IC50: 100 nM

## CO[C@@H]1C[C@@H](C)O[C@H]2O[C@@H]3C=C4CC[C@@H]5[C@H](CC[C@]6(C)[C@@H](C7=CC(=O)OC7)[C@@H](OC(C)=O)C[C@]56O)[C@@]4(C)C[C@H]3O[C@]21O [ELAEODENDROSIDE T]
U-937
  IC50: 150 nM
A2780
  IC50: 85 nM
[1]
  IC50: 180 nM
MDA-MB-435
  IC50: 370 nM
HT-29
  IC50: 180 nM

## CO[C@H]1CCO[C@@H](O[C@@H]2C=C3CC[C@@H]4[C@H](CC(=O)[C@]5(C)[C@@H](C6=CC(=O)OC6)CC[C@]45O)[C@@]3(C)C[C@H]2O)[C@H]1O [ELAEODENDROSIDE U]
A2780
  IC50: 30000 nM

From ChEMBL document CHEMBL1143723, “Antiproliferative cardenolides of an Elaeodendron sp. from the Madagascar rain forest(1)” (J Nat Prod, 2007)
